Measured values: ChEMBL document CHEMBL4706726, “Glucosamine and Its Analogues as Modulators of Amyloid-β Toxicity” (ACS Med Chem Lett, 2021)
Calls of active or inactive are those of the source. The rule behind the calls is not given here.

Assays:
[1] = biological target: Amyloid-beta precursor protein (Homo sapiens) (UniProt P05067); assay: Modulation of human amyloid beta (1 to 42) supramolecular assembly assessed as elongation of amyloid beta42 fibrils at <50 mM measured for 10 days by ThT dye based fluorescence spectrophotometry; conditions: filed as modulator, dose mM <50, time 10.0 day
Chain of Amyloid-beta precursor protein (Homo sapiens) (P05067 whole entry): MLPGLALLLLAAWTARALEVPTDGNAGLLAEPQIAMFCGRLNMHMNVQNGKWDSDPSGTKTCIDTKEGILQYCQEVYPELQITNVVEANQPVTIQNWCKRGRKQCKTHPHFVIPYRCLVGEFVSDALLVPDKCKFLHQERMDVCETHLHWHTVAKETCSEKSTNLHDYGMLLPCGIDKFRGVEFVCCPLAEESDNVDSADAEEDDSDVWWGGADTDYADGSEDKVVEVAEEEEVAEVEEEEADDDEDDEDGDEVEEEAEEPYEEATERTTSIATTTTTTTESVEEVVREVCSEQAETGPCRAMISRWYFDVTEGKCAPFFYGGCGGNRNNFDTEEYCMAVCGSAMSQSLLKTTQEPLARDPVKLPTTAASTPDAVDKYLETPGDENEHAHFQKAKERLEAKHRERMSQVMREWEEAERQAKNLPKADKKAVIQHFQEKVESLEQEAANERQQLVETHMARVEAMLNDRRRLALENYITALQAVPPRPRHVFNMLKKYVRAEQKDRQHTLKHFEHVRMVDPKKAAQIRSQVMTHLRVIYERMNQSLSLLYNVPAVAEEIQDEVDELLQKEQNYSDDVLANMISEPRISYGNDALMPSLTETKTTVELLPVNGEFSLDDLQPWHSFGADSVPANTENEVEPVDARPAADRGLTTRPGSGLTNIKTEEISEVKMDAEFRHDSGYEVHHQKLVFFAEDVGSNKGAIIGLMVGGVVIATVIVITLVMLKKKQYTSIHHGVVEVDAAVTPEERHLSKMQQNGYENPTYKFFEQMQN
Summary of the method: (§1)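 Aβ42 aggregation kinetics followed for 10 days by thioflavin-T fluorescence, which reports parallel β-sheets. Each monosaccharide tested at several concentrations from 250 μM up to 50 mM.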

[2] = biological target: Amyloid-beta precursor protein (Homo sapiens) (UniProt P05067); assay: Modulation of human amyloid beta (1 to 42) supramolecular assembly assessed as elongation of amyloidbeta42 fibrils at 50 mM measured for 10 days by ThT dye based fluorescence spectrophotometry; conditions: time 10.0 day; summary of the method: as §1
[3] = biological target: Amyloid-beta precursor protein (Homo sapiens) (UniProt P05067); assay: Modulation of human amyloid beta (1 to 42) supramolecular organization assessed as reduction in antiparallel beta-sheets characteristic of cytotoxic Abeta42 aggregates at 1 mM measured for 5 days by CD spectrometry; conditions: filed as modulator, time 5.0 day
Summary of the method: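 Aβ42 secondary structure followed by circular dichroism over 1 and 5 days, with 1 mM of each monosaccharide present. Loss of antiparallel β-sheet was scored against 25 μM Aβ42 control. Error bars SD.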

SH-SY5Y [4] = assay: Cytotoxicity against human SH-SY5Y cells assessed as reduction in cell viability at 1 mM measured after 1 day by alamar blue assay; assay type: cell-based; conditions: 24 h, 1000 µM
Summary of the method: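 SH-SY5Y neuroblastoma cells exposed to each monosaccharide (1 mM) under cell culture conditions without Aβ42. Viability screened for cytotoxicity.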

SH-SY5Y [5] = assay: Neuroprotective activity against Abeta-42-induced cytotoxicity in human SH-SY5Y cells assessed as increase in cell viability at 1 mM measured upto 5 days by alamar blue assay; assay type: functional, cell-based; conditions: time day <=5
Summary of the method: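 SH-SY5Y cells incubated with Aβ42 plus each monosaccharide (1 mM) for 5 h, 24 h and 5 days. Cell viability measured at each time.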

[6] = biological target: Amyloid-beta precursor protein (Homo sapiens) (UniProt P05067); assay: Modulation of amyloid beta (1 to 42) supramolecular organization in human SH-SY5Y cells assessed as reduction in insulin resistance by measuring reduction in Abeta-42-induced IRS1 phosphorylation at Ser612 residue at 1 mM incubated for 1 hr by immunoblot analysis; assay type: cell-based; conditions: filed as modulator
Summary of the method: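 SH-SY5Y cells cultured 1 h in medium with 10% FBS and no added insulin, with or without Aβ42 (25 μM) and each monosaccharide. IRS1 phosphorylation at S612 quantified by expression analysis. Parallel runs supplemented with 5 nM insulin.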

[7] = biological target: Amyloid-beta precursor protein (Homo sapiens) (UniProt P05067); assay: Modulation of human amyloid beta (1 to 42) supramolecular organization at 0.4 mM by dynamic light scattering based analysis; conditions: filed as modulator
[8] = biological target: Amyloid-beta precursor protein (Homo sapiens) (UniProt P05067); assay: Modulation of human amyloid beta (1 to 42) supramolecular organization assessed as prevalence of Abeta42 fibrils with parallel beta-sheets at 1 mM incubated for 5 days by ATR-FITR analysis; conditions: time 5.0 day
[9] = biological target: Amyloid-beta precursor protein (Homo sapiens) (UniProt P05067); assay: Modulation of human amyloid beta (1 to 42) supramolecular organization assessed as reduction in 6E10 epitope binding site structure at 1 mM measured for 1 to 5 days by Western blot analysis; conditions: filed as modulator, time 1-5 day
Summary of the method: (§2)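 Aβ42 (25 μM) incubated with monosaccharide (1 mM) for 1 or 5 days; assemblies detected by Western blot with antibody 6E10 and quantified by relative densitometry against Aβ42 alone; error bars SD.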

[10] = biological target: Amyloid-beta precursor protein (Homo sapiens) (UniProt P05067); assay: (§3) Modulation of amyloid beta (1 to 42) supramolecular organization in human SH-SY5Y cells assessed as inhibition of Abeta42-induced disruption of cell membrane by measuring reduction in Ca2+ influx at 1 mM incubated for 24 hrs by Fluo-3AM dye based scanning confocal fluorescence microscopy relative to control; conditions: filed as modulator
Summary of the method: (§4)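 SH-SY5Y cells cultured 24 h with Aβ42 (25 μM) plus each monosaccharide (1 mM). Intracellular free Ca2+ imaged by fluorescence using Fluo3-AM […] as Ca2+ probes. Controls were cells cultured without Aβ42 and monosaccharide.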

[11] = biological target: Amyloid-beta precursor protein (Homo sapiens) (UniProt P05067); assay: as §3, with “[…]” for “Fluo-3AM”; conditions: filed as modulator; summary of the method: as §4
[12] = biological target: Amyloid-beta precursor protein (Homo sapiens) (UniProt P05067); assay: Modulation of amyloid beta (1 to 42) supramolecular organization in human SH-SY5Y cells assessed as reduction in insulin resistance by measuring increase in AKT1 phosphorylation phosphorylation at Ser473 residue at 1 mM incubated for 1 hr by immunoblot analysis; assay type: cell-based; conditions: filed as modulator
Summary of the method: (§5)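 SH-SY5Y cells in medium with 10% FBS, no added insulin, cultured 1 h with Aβ42 (25 μM) with or without monosaccharide (1 mM); protein expression read by immunoblot.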

[13] = biological target: Amyloid-beta precursor protein (Homo sapiens) (UniProt P05067); assay: Modulation of amyloid beta (1 to 42) supramolecular organization in human SH-SY5Y cells assessed as reduction in inflammation by measuring decrease in Abeta-42-induced ANXA1 expression at 1 mM incubated for 1 hr by immunoblot analysis; assay type: cell-based; conditions: filed as modulator; summary of the method: as §5
[14] = biological target: Amyloid-beta precursor protein (Homo sapiens) (UniProt P05067); assay: Modulation of amyloid beta (1 to 42) supramolecular organization in human SH-SY5Y cells assessed as reduction in insulin resistance by measuring reduction in Abeta-42-induced IRS1 phosphorylation at Ser612 residue at 1 mM incubated for 1 hr in presence of insulin by immunoblot analysis; assay type: cell-based; conditions: filed as modulator
Summary of the method: (§6)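 SH-SY5Y cells in medium with 10% FBS plus 5 nM insulin, cultured 1 h with Aβ42 (25 μM) with or without monosaccharide (1 mM); protein expression read by immunoblot.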

[15] = biological target: Amyloid-beta precursor protein (Homo sapiens) (UniProt P05067); assay: Modulation of amyloid beta (1 to 42) supramolecular organization in human SH-SY5Y cells assessed as reduction in inflammation by measuring decrease in Abeta-42-induced ANXA1 expression at 1 mM incubated for 1 hr in presence of insulin by immunoblot analysis; assay type: cell-based; conditions: filed as modulator; summary of the method: as §6
[16] = biological target: Amyloid-beta precursor protein (Homo sapiens) (UniProt P05067); assay: Modulation of amyloid beta (1 to 42) supramolecular organization in human SH-SY5Y cells assessed as reduction in AChE activity at 1 mM incubated for 1 day; assay type: cell-based; conditions: filed as modulator
Summary of the method: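 SH-SY5Y neuroblastoma cells exposed to Aβ42 with monosaccharide (1 mM); cellular AChE activity read after 1 day of incubation.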

[17] = biological target: Amyloid-beta precursor protein (Homo sapiens) (UniProt P05067); assay: Modulation of human amyloid beta (1 to 42) supramolecular organization assessed as reduction in amount of cytotoxic Abeta42 oligomers at 1 mM measured for 1 to 5 days by Western blot analysis; conditions: filed as modulator, time 1-5 day; summary of the method: as §2

| Activity [1] | Activity [2] | Activity [6] | Activity [7] | Activity [8] | SMILES | Activity [3] | Activity (SH-SY5Y [4]) | Activity (SH-SY5Y [5]) | Activity [9] | inhibition [10] | inhibition [11] | Activity [12] | Activity [13] | Activity [14] | Activity [15] | Activity ([8]; filed as modulator) | Activity [16] | Activity [17] |
| --- | --- | --- | --- | --- | --- | --- | --- | --- | --- | --- | --- | --- | --- | --- | --- | --- | --- | --- |
| Active | inactive | Active | Active | inactive | CC(=O)N[C@H]1C(O)O[C@H](CO)[C@@H](O)[C@@H]1O (some centres not stated) | Active | Non-Toxic | Active | – | – | – | – | – | – | – | – | – | – |
| Active | inactive | Active | Active | – | N[C@@H]1[C@@H](O)[C@H](O)[C@@H](COP(=O)(O)O)O[C@H]1O | Active | Non-Toxic | Active | Active | Active | Active | Active | Active | Active | Active | Active | – | – |
| Active | inactive | – | Active | inactive | N[C@@H]1[C@@H](O)[C@H](O)[C@@H](CO)O[C@H]1O | Active | Non-Toxic | Active | – | – | – | – | – | – | – | – | – | – |

| SMILES | Activity [1] | Activity [2] | Activity [6] | Activity [7] | Activity [8] | Activity [3] | Activity (SH-SY5Y [4]) | Activity (SH-SY5Y [5]) | Activity [9] | inhibition [10] | inhibition [11] | Activity [12] | Activity [13] | Activity [14] | Activity [15] | Activity ([8]; filed as modulator) | Activity [16] | Activity [17] |
| --- | --- | --- | --- | --- | --- | --- | --- | --- | --- | --- | --- | --- | --- | --- | --- | --- | --- | --- |
| N[C@@H]1[C@@H](O)[C@H](O)[C@@H](COS(=O)(=O)O)O[C@H]1O | Active | inactive | Active | Active | – | Active | Non-Toxic | Active | Active | 41% | 60% | Active | Active | Active | Active | Active | Active | Active |
